From ChEMBL document CHEMBL4017539, “Oral Delivery of Propofol with Methoxymethylphosphonic Acid as the Delivery Vehicle” (J Med Chem, 2017)

What was measured:
Mus musculus [1] = assay: Sleep promoting activity in ICR mouse assessed as pentobarbital induced sleep time at 65 mg/kg, po administered 5 mins before pentobarbital injection (reference value: 33 +/- 20 min); type: functional
Method in brief: (§1)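 Fasted male and female ICR mice (n=10/group) received vehicle or 55, 65 or 75 mg/kg orally in 10% DMSO, 20% Solutol HS-15 (30%, w/v), 70% saline, 5 min before pentobarbital 40 mg/kg i.p. Sleep duration ran from falling asleep to recovery of the righting reflex. Data are mean ± SEM versus vehicle.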

Mus musculus [2] = assay: Anesthetic activity in ICR mouse assessed as anesthetic duration time at 200 mg equiv/kg parent drug administered via oral gavage; type: functional
Method in brief: (§2)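 Male and female ICR mice (20 ± 2 g), fasted overnight, dosed by gavage in 10% DMSO, 20% Solutol HS-15, 70% saline (n = 10/group for diastereoisomeric mixtures, n = 6/group for single diastereoisomers). Mice were placed on their backs until righting stopped. Read-outs were onset of LORR, anesthetic duration, percent with LORR and percent mortality per group.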

Mus musculus [3] = assay: Anesthetic activity in ICR mouse assessed as onset time for loss of righting reflex at 200 mg equiv/kg parent drug administered via oral gavage; type: functional; method in brief: as §2
Mus musculus [4] = assay: Sleep promoting activity in ICR mouse assessed as pentobarbital induced sleep time at 75 mg/kg, po administered 5 mins before pentobarbital injection (reference value: 33 +/- 20 min); type: functional; method in brief: as §1
Mus musculus [5] = assay: Sleep promoting activity in po dosed ICR mouse assessed as increase in pentobarbital induced sleep time administered 5 mins before pentobarbital injection; type: functional, organism-based; method in brief: as §1
[6] = Toxicity in ICR mouse assessed as death at 200 mg equiv/kg parent drug administered via oral gavage relative to control; details: in vivo; method in brief: as §2
Mus musculus [7] = assay: Anesthetic activity in ICR mouse assessed as loss of righting reflex at 200 mg equiv/kg parent drug administered via oral gavage relative to control; type: functional; method in brief: as §2
[8] = AUC (0 to t) in Beagle dog at 0.2 mg/kg, iv administered as single bolus dose by LC-MS/MS analysis; type: ADME, organism-based, Canis lupus familiaris; details: in vivo
[9] = Cmax in Beagle dog at 0.2 mg/kg, iv administered as single bolus dose by LC-MS/MS analysis; type: ADME, organism-based, Canis lupus familiaris; set-up: dose 0.2 mg/kg, route intravenous; details: in vivo
Method in brief: (§3)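 Beagle dogs (n=3/group) received the parent drug as an intravenous bolus. Heparinized blood was drawn pre-dose and at 2, 5, 10, 20 and 30 min and 1, 2, 4, 6, 8, 10, 12 and 24 h. Plasma was separated by centrifugation at 2–8 °C and stored at -80 °C. Parent drug was measured by LC-MS/MS, and parameters were derived by non-compartmental analysis.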

[10] = Half life in Beagle dog at 0.2 mg/kg, iv administered as single bolus dose by LC-MS/MS analysis; type: ADME, organism-based, Canis lupus familiaris; details: in vivo; method in brief: as §3
in vivo [11] = details: Beagle, dog, po, 6.9 mg/kg
in vivo [12] = details: Beagle, dog, iv, 3 mg/kg
[13] = Half life in Beagle dog at 6.9 mg/kg, po by LC-MS/MS analysis; details: in vivo
in vivo [14] = details: Beagle, dog, iv, 3 mg/kg; remark: listed apart in the source
[15] = Half life in Beagle dog at 3 mg/kg, iv administered as single bolus dose by LC-MS/MS analysis; details: in vivo
in vivo [16] = details: Beagle, dog, po, 6.9 mg/kg; remark: listed apart in the source
in vivo [17] = details: Beagle, dog, po, 6.9 mg/kg; remark: listed apart in the source
Mus musculus [18] = assay: Anesthetic activity in ICR mouse assessed as onset time for loss of righting reflex at 100 mg equiv/kg parent drug administered via oral gavage; type: functional; method in brief: as §2
Mus musculus [19] = assay: Anesthetic activity in ICR mouse assessed as loss of righting reflex at 100 mg equiv/kg parent drug administered via oral gavage relative to control; type: functional; method in brief: as §2
Mus musculus [20] = assay: Anesthetic activity in ICR mouse assessed as anesthetic duration time at 100 mg equiv/kg parent drug administered via oral gavage; type: functional; method in brief: as §2
[21] = Toxicity in ICR mouse assessed as death at 100 mg equiv/kg parent drug administered via oral gavage relative to control; details: in vivo; method in brief: as §2
[22] = AUC (0 to t) in Beagle dog at 2 mg/kg, iv administered as single bolus dose by LC-MS/MS analysis; type: ADME, organism-based, Canis lupus familiaris; details: in vivo
[23] = Cmax in Beagle dog at 2 mg/kg, iv administered as single bolus dose by LC-MS/MS analysis; type: ADME, organism-based, Canis lupus familiaris; set-up: dose 2 mg/kg, route intravenous; details: in vivo
Method in brief: (§4)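 Beagle dogs (n=3/group) received a single i.v. bolus of parent drug, then after a one-week washout received the prodrug i.g. in 5% DMSO, 5% Solutol HS-15 (30%, w/v), 90% saline. Heparinized blood was taken to 24 h, and plasma was obtained at 2–8 °C and stored at -80 °C. Parent drug was measured by LC-MS/MS and analysed non-compartmentally. Oral bioavailability was oral versus i.v. exposure to the active compound.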

[24] = Half life in Beagle dog at 2 mg/kg, iv administered as single bolus dose by LC-MS/MS analysis; type: ADME, organism-based, Canis lupus familiaris; details: in vivo; method in brief: as §4
[25] = Cmax in Beagle dog at 10 mg/kg, po by LC-MS/MS analysis; type: ADME, organism-based, Canis lupus familiaris; set-up: dose 10 mg/kg, route oral; details: in vivo; method in brief: as §4
[26] = Half life in Beagle dog at 10 mg/kg, po by LC-MS/MS analysis; type: ADME, organism-based, Canis lupus familiaris; details: in vivo; method in brief: as §4
[27] = AUC (0 to t) in Beagle dog at 10 mg/kg, po by LC-MS/MS analysis; type: ADME, organism-based, Canis lupus familiaris; details: in vivo
[28] = Half life in Beagle dog at 1 mg/kg, iv administered as single bolus dose by LC-MS/MS analysis; type: ADME, organism-based, Canis lupus familiaris; details: in vivo; method in brief: as §4
[29] = AUC (0 to t) in Beagle dog at 1 mg/kg, iv administered as single bolus dose by LC-MS/MS analysis; type: ADME, organism-based, Canis lupus familiaris; details: in vivo
[30] = Cmax in Beagle dog at 1 mg/kg, iv administered as single bolus dose by LC-MS/MS analysis; type: ADME, organism-based, Canis lupus familiaris; set-up: dose 1 mg/kg, route intravenous; details: in vivo; method in brief: as §4
[31] = Oral bioavailability in Beagle dog at 10 mg/kg by LC-MS/MS analysis; type: ADME, organism-based, Canis lupus familiaris; details: in vivo; method in brief: as §4

| Compound | Time (Mus musculus [2]) [min] | Time (Mus musculus [3]) [min] | mortality [6] [%] | Activity (Mus musculus [7]) [%] | also measured |
| --- | --- | --- | --- | --- | --- |
| CCOC(=O)[C@H](C)N[P@](=O)(COC)Oc1c(C(C)C)cccc1C(C)C | 40.1 | 4.38 | 0 | 100 | Time (Mus musculus [1]): 69 min; Time (Mus musculus [4]): 82 min; Activity (Mus musculus [5]): Dose-dependent effect |
| C[C@]12CC[C@@H]3c4ccc(O)cc4CC[C@H]3[C@@H]1CC[C@@H]2O [ESTRADIOL] |  |  |  |  | AUC(0-t) [8]: 28 ng·h/mL; Cmax [9]: 76 ng/mL; half-life [10]: 16.2 min |
| CCOC(=O)[C@H](C)N[P@@](=O)(COC)Oc1c(C(C)C)cccc1C(C)C | 47.24 | 9.68 | 0 | 33 |  |
| CCOC(=O)[C@@H](C)NP(=O)(COC)Oc1c(C(C)C)cccc1C(C)C (stereo partly specified) | 44.8 | 9.48 | 10 | 100 |  |
| CC(C)c1cccc(C(C)C)c1O [PROPOFOL] |  |  |  |  | AUC(0-t) (in vivo [11]): 102 ng·h/mL; Cmax (in vivo [12]): 2050 ng/mL; half-life [13]: 38.4 min; AUC(0-t) (in vivo [14]): 616 ng·h/mL; half-life [15]: 12 min; bioavailability (in vivo [16]): 7.3%; Cmax (in vivo [17]): 97 ng/mL |
| CCOC(=O)[C@H](C)N[P@@](=O)(COC)Oc1c(C(C)C)cccc1[C@H](C)C1CC1 |  |  |  |  | Time (Mus musculus [18]): 4.35 min; Activity (Mus musculus [19]): 100%; Time (Mus musculus [20]): 85.23 min; mortality [21]: 17% |
| CCOC(=O)[C@H](C)NP(=O)(CN1CCOCC1)Oc1c(C(C)C)cccc1C(C)C (stereo partly specified) | 16.18 | 7.65 | 10 | 60 |  |
| CCOC(=O)C(C)(C)NP(=O)(COC)Oc1c(C(C)C)cccc1C(C)C (stereo unspecified) | 115.9 | 6.74 | 20 | 100 |  |
| COCP(=O)(N[C@@H](C)C(=O)OCc1ccccc1)Oc1c(C(C)C)cccc1C(C)C (stereo partly specified) | 94.61 | 9.34 | 10 | 50 |  |
| CCc1c2c(nc3ccc(O)cc13)-c1cc3c(c(=O)n1C2)COC(=O)[C@]3(O)CC [7-ETHYL-10-HYDROXYCAMPTOTHECIN] |  |  |  |  | AUC(0-t) [22]: 410 ng·h/mL; Cmax [23]: 983 ng/mL; half-life [24]: 160 min |
| COCP(=O)(N[C@@H](C)C(=O)OCC(C)C)Oc1c(C(C)C)cccc1C(C)C (stereo partly specified) | 24.47 | 8.36 | 10 | 100 |  |
| CCOC(=O)CNP(=O)(COC)Oc1c(C(C)C)cccc1C(C)C (stereo unspecified) | 32.48 | 14.37 | 0 | 70 |  |
| C=CCN1CC[C@]23c4c5ccc(O)c4O[C@H]2C(=O)CC[C@@]3(O)[C@H]1C5 [NALOXONE] |  |  |  |  | Cmax [25]: 43 ng/mL; half-life [26]: 539 min; AUC(0-t) [27]: 117 ng·h/mL; half-life [28]: 22.8 min; AUC(0-t) [29]: 122 ng·h/mL; Cmax [30]: 196 ng/mL; bioavailability [31]: 9.6% |
| CC(C)c1cccc([C@H](C)C2CC2)c1O [CIPEPOFOL] |  |  |  |  | Cmax [25]: 233 ng/mL; AUC(0-t) [22]: 417 ng·h/mL; half-life [26]: 26.4 min; AUC(0-t) [27]: 162 ng·h/mL; Cmax [23]: 1610 ng/mL; half-life [24]: 12 min; bioavailability [31]: 7.7% |
| CCOC(=O)[C@H](C)N[P@](=O)(COC)Oc1c(C(C)C)cccc1[C@H](C)C1CC1 |  |  |  |  | Time (Mus musculus [18]): 3.98 min; Activity (Mus musculus [19]): 100%; Time (Mus musculus [20]): 107.68 min; mortality [21]: 0% |
| CCOC(=O)[C@H](C)NP(=O)(COC)Oc1c(C(C)C)cccc1[C@H](C)C1CC1 (stereo partly specified) |  |  |  |  | Time (Mus musculus [18]): 4.49 min; Activity (Mus musculus [19]): 100%; Time (Mus musculus [20]): 74.44 min; mortality [21]: 50% |
| CCOC(=O)[C@H](C)NP(=O)(CO)Oc1c(C(C)C)cccc1C(C)C (stereo partly specified) | 19.19 | 6.91 | 10 | 40 |  |
| CCOC(=O)[C@H](C)NP(=O)(COC)Oc1c(C(C)C)cccc1C(C)C (stereo partly specified) | 60.31 | 4.5 | 10 | 100 |  |
| COCP(=O)(N[C@@H](C)C(=O)OC(C)C)Oc1c(C(C)C)cccc1C(C)C (stereo partly specified) | 59.38 | 12.7 | 0 | 40 |  |
